Among the data in ChEMBL document CHEMBL1140279, “Synthesis and antimalarial evaluation of new N1-(7-chloro-4-quinolyl)-1,4-bis(3-aminopropyl)piperazine derivatives” (Bioorg Med Chem Lett, 2005) are Ratio, IC50 and CC50 values, retold here.

What is called IC50 is the concentration at which inhibition is half-maximal. By CC50 is commonly meant the concentration at which the toxic effect on the cells reaches its halfway point. Low values mean harm at low concentration, high ones better tolerance by the cells.

For experiment [1], the system named is MRC5. The experiment is described as follows: Ratio of CC50/IC50 was determined. Type of experiment: functional, Homo sapiens. The procedure, abridged: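 Selectivity index taken as the ratio of CC50 on MRC-5 human diploid embryonic lung cells (colorimetric MTT assay) to IC50 for growth inhibition of the chloroquine-resistant Plasmodium falciparum strain FcB1. The IC50s come from triplicate experiments and are reported with standard error.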

A further experiment relates to Plasmodium falciparum. The experiment is described as follows: Antimalarial activity as growth inhibition of chloroquine-resistant Plasmodium falciparum FcB1. Type of experiment: functional, organism-based. The procedure, abridged: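 Parasite growth inhibition assay on the chloroquine-resistant P. falciparum FcB1 strain. IC50 values are derived from triplicate experiments and reported with standard error.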

The test system of experiment [2] is MRC5. The experiment is described as follows: Cytotoxic concentration of compound of compound […] MRC-5 cells (human diploid embryonic lung cell line). Type of experiment: functional. In short, it runs like this: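 Cytotoxicity measured on MRC-5 human diploid embryonic lung cells with a colorimetric MTT assay, giving the CC50.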

As for `O=C(CCCO)N(CCCN1CCN(CCCNc2ccnc3cc(Cl)ccc23)CC1)CC1CC1`, the Ratio in the experiment with MRC5 [1] is 122. The compound also returned an IC50 in the experiment on Plasmodium falciparum of 0.172 µM. Also, the CC50 in the experiment on MRC5 [2] turned out to be 21 µM.

As for `CC(C)(C)OC(=O)NCCCN(CCCN1CCN(CCCNc2ccnc3cc(Cl)ccc23)CC1)CC1CC1`, in the experiment on MRC5 [1], the Ratio turned out to be 317. In the experiment with Plasmodium falciparum, this compound came in with an IC50 of 0.0126 µM. Further, in the experiment with MRC5 [2], it took 4 µM to reach half-maximal cytotoxicity (CC50).

Regarding `CC(C)(C)OC(=O)NCCC(=O)N(CCCN1CCN(CCCNc2ccnc3cc(Cl)ccc23)CC1)CC1CC1`, in the experiment with MRC5 [1], the Ratio amounted to 116. In the experiment on Plasmodium falciparum, this compound registered an IC50 of 0.0342 µM. For the same compound, in the experiment on MRC5 [2], the CC50 was determined as 4 µM.

Turning to `N#CCCCCN(CCCN1CCN(CCCNc2ccnc3cc(Cl)ccc23)CC1)CC1CC1`, the Ratio in the experiment on MRC5 [1] is listed as 404. This compound came in with an IC50 with Plasmodium falciparum of 0.0099 µM. Besides, half-maximal cytotoxicity in the experiment on MRC5 [2] (CC50) was put at 4 µM.

Regarding `O=C(C1CC1)N(CCCN1CCN(CCCNc2ccnc3cc(Cl)ccc23)CC1)CC1CC1`, the Ratio with MRC5 [1] turned out to be 2076. Besides, the midpoint of inhibition with Plasmodium falciparum, the IC50, lay at 0.0065 µM. Moreover, the CC50 in the experiment on MRC5 [2] came to 13.5 µM.

For `NCCCN(CCCN1CCN(CCCNc2ccnc3cc(Cl)ccc23)CC1)CC1CC1`, in the experiment with MRC5 [1], the Ratio is recorded as more than 210. The compound further gave a concentration for half-maximal inhibition (IC50) in the experiment on Plasmodium falciparum of 0.152 µM. Moreover, the CC50 with MRC5 [2] is more than 32 µM.

As to `NCCC(=O)N(CCCN1CCN(CCCNc2ccnc3cc(Cl)ccc23)CC1)CC1CC1`, the Ratio with MRC5 [1] is given as more than 80. This compound also registered a CC50 with MRC5 [2] of more than 32 µM.

In the experiment on Plasmodium falciparum, `NC(=O)CCC(=O)N(CCCN1CCN(CCCNc2ccnc3cc(Cl)ccc23)CC1)CC1CC1` came in with an IC50 of less than 1 µM. In the experiment with MRC5 [2], this compound showed a CC50 of more than 32 µM.

As to `O=C(O)CCC(=O)N(CCCN1CCN(CCCNc2ccnc3cc(Cl)ccc23)CC1)CC1CC1`, the Ratio in the experiment with MRC5 [1] is more than 23. Also, the CC50 in the experiment on MRC5 [2] was more than 32 µM.
